Reference: ChEMBL document CHEMBL1157594, “Synthesis and evaluation of a set of 4-phenylpiperidines and 4-phenylpiperazines as D2 receptor ligands and the discovery of the dopaminergic stabilizer 4-[3-(methylsulfonyl)phenyl]-1-propylpiperidine (huntexil, pridopidine, ACR16)” (J Med Chem, 2010)

Experiments:
D(2) dopamine receptor [1] = biological target: T1, D(2) dopamine receptor (Homo sapiens, UniProt P14416); assay: biochemical; format: cell-based, HEK293
D(2) dopamine receptor [2] = biological target: T1, D(2) dopamine receptor; assay: biochemical; format: cell-based, HEK293; remark: listed apart in the source
Rattus norvegicus [3] = assay: Reduction in 3,4-dihydroxyphenylacetic acid level in Sprague-Dawley rat striatum at 33 umol/kg, sc relative to saline treated control; format: functional; design: scale not given: the % may be the effect or the level left
In short: (§1)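 Striatal DOPAC measured post-mortem after a single test-compound dose. Each level is expressed as a percentage of the saline-treated control, with n = 4. Significance was tested by Student's t test (P<0.05).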

Rattus norvegicus [4] = assay: Reduction in spontaneous locomotor activity in Sprague-Dawley rat striatum at 33 umol/kg, sc relative to control; format: functional; design: scale not given: the % may be the effect or the level left
Rattus norvegicus [5] = assay: Reduction in amphetamine-induced locomotor activity in Sprague-Dawley rat striatum at 33 umol/kg, sc relative to control; format: functional; design: scale not given: the % may be the effect or the level left
In short: (§2)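 Rats were pretreated with amphetamine (1.5 mg/kg intraperitoneally). Locomotor activity was recorded 15-60 min after test-compound injection, measured at 25 Hz and compared with amphetamine-pretreated controls, with n = 4.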

Rattus norvegicus [6] = assay: Reduction in 3,4-dihydroxyphenylacetic acid level in Sprague-Dawley rat striatum at 7.68 umol/kg, sc relative to saline treated control; format: functional; design: scale not given: the % may be the effect or the level left
In short: (§3)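 Striatal DOPAC was measured by post-mortem biochemistry in rat striatum and expressed relative to saline-injected controls (n = 4). Significance was tested by Student's t test at P<0.05.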

Rattus norvegicus [7] = assay: Reduction in spontaneous locomotor activity in Sprague-Dawley rat striatum at 7.68 umol/kg, sc relative to control; format: functional; design: scale not given: the % may be the effect or the level left
In short: (§4)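 Locomotor activity was recorded in partly habituated rats from 15 to 60 min after injection, sampled at 25 Hz. It was expressed as a percentage of saline control.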

Rattus norvegicus [8] = assay: Reduction in amphetamine-induced locomotor activity in Sprague-Dawley rat striatum at 7.68 umol/kg, sc relative to control; format: functional; design: scale not given: the % may be the effect or the level left
In short: (§5)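 Rats were pretreated with amphetamine at 1.5 mg/kg intraperitoneally. Locomotor activity was recorded from 15 to 60 min after injection, sampled at 25 Hz, and compared with amphetamine-pretreated controls (n = 4).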

Rattus norvegicus [9] = assay: Reduction in 3,4-dihydroxyphenylacetic acid level in Sprague-Dawley rat striatum at 10.5 umol/kg, sc relative to saline treated control; format: functional; design: scale not given: the % may be the effect or the level left
In short: as §3

Rattus norvegicus [10] = assay: Reduction in spontaneous locomotor activity in Sprague-Dawley rat striatum at 10.5 umol/kg, sc relative to control; format: functional; design: scale not given: the % may be the effect or the level left
In short: as §4

Rattus norvegicus [11] = assay: Reduction in amphetamine-induced locomotor activity in Sprague-Dawley rat striatum at 10.5 umol/kg, sc relative to control; format: functional; design: scale not given: the % may be the effect or the level left
In short: as §5

Rattus norvegicus [12] = assay: Reduction in 3,4-dihydroxyphenylacetic acid level in Sprague-Dawley rat striatum at 100 umol/kg, sc relative to saline treated control; format: functional; design: scale not given: the % may be the effect or the level left
In short: as §1

Rattus norvegicus [13] = assay: Reduction in spontaneous locomotor activity in Sprague-Dawley rat striatum at 100 umol/kg, sc relative to control; format: functional; design: scale not given: the % may be the effect or the level left
Rattus norvegicus [14] = assay: Reduction in amphetamine-induced locomotor activity in Sprague-Dawley rat striatum at 100 umol/kg, sc relative to control; format: functional; design: scale not given: the % may be the effect or the level left
In short: as §2

Rattus norvegicus [15] = assay: Reduction in amphetamine-induced locomotor activity in Sprague-Dawley rat striatum at 50 umol/kg, sc relative to control; format: functional; design: scale not given: the % may be the effect or the level left
In short: as §5

Rattus norvegicus [16] = assay: Reduction in 3,4-dihydroxyphenylacetic acid level in Sprague-Dawley rat striatum at 1 umol/kg, sc relative to saline treated control; format: functional; design: scale not given: the % may be the effect or the level left
In short: as §3

Rattus norvegicus [17] = assay: Reduction in spontaneous locomotor activity in Sprague-Dawley rat striatum at 1 umol/kg, sc relative to control; format: functional; design: scale not given: the % may be the effect or the level left
In short: as §4

Rattus norvegicus [18] = assay: Reduction in amphetamine-induced locomotor activity in Sprague-Dawley rat striatum at 1 umol/kg, sc relative to control; format: functional; design: scale not given: the % may be the effect or the level left
In short: as §5

Rattus norvegicus [19] = assay: Reduction in 3,4-dihydroxyphenylacetic acid level in Sprague-Dawley rat striatum at 6.59 umol/kg, sc relative to saline treated control; format: functional; design: scale not given: the % may be the effect or the level left
In short: as §1

Rattus norvegicus [20] = assay: Reduction in spontaneous locomotor activity in Sprague-Dawley rat striatum at 6.59 umol/kg, sc relative to control; format: functional; design: scale not given: the % may be the effect or the level left
Rattus norvegicus [21] = assay: Reduction in 3,4-dihydroxyphenylacetic acid level in Sprague-Dawley rat striatum at 117 umol/kg, sc relative to saline treated control; format: functional; design: scale not given: the % may be the effect or the level left
In short: as §1

Rattus norvegicus [22] = assay: Reduction in spontaneous locomotor activity in Sprague-Dawley rat striatum at 117 umol/kg, sc relative to control; format: functional; design: scale not given: the % may be the effect or the level left

T1 sequence (P14416 whole entry): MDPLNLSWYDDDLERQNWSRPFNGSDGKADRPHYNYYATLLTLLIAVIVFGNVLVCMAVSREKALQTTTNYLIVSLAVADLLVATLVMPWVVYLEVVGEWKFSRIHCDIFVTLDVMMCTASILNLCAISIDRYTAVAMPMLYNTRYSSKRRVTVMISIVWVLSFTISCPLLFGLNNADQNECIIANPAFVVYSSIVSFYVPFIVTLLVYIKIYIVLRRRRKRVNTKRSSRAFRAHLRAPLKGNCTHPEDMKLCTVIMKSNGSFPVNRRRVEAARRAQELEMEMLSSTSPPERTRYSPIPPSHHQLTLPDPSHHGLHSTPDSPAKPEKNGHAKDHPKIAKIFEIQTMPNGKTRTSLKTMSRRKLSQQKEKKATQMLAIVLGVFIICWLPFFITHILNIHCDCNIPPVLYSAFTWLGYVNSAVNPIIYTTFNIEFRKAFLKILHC

With Oc1cccc(C2CCN(Cc3ccccc3)CC2)c1 the Ki (D(2) dopamine receptor [1]) was 285 nM, the Ki (D(2) dopamine receptor [2]) was 35 nM and the Activity (Rattus norvegicus [3]) was 317%. For the same compound, the Activity (Rattus norvegicus [4]) was 85% and the Activity (Rattus norvegicus [5]) was 12%.

With O=C1CCc2ccc(OCCCCN3CCN(c4cccc(Cl)c4Cl)CC3)cc2N1 [ARIPIPRAZOLE] the Activity (Rattus norvegicus [6]) was 150%, the Activity (Rattus norvegicus [7]) was 2% and the Activity (Rattus norvegicus [8]) was 9%.

Cc1cc2c(s1)Nc1ccccc1N=C2N1CCN(C)CC1 [OLANZAPINE] was tested, and the Activity (Rattus norvegicus [9]) was 362%, the Activity (Rattus norvegicus [10]) was 17% and the Activity (Rattus norvegicus [11]) was 6%.

Work on Oc1cccc(N2CCN(Cc3ccccc3)CC2)c1 yielded an Activity (Rattus norvegicus [12]) of 108%, an Activity (Rattus norvegicus [13]) of 8% and an Activity (Rattus norvegicus [14]) of 10%.

CCCN1CCN(c2cccc(O)c2)CC1 showed a Ki (D(2) dopamine receptor [1]) of 721 nM, a Ki (D(2) dopamine receptor [2]) of 69 nM and an Activity (Rattus norvegicus [3]) of 261%. For the same compound, the Activity (Rattus norvegicus [4]) was 31% and the Activity (Rattus norvegicus [5]) was 16%.

With CS(=O)(=O)c1cccc(C2CCN(Cc3ccccc3)CC2)c1 the Ki (D(2) dopamine receptor [1]) was 841 nM, the Ki (D(2) dopamine receptor [2]) was 392 nM and the Activity (Rattus norvegicus [3]) was 310%. It also gave an Activity (Rattus norvegicus [4]) of 44% and an Activity (Rattus norvegicus [15]) of 6%.

For O=C(CCCN1CCC(O)(c2ccc(Cl)cc2)CC1)c1ccc(F)cc1 [HALOPERIDOL], the Activity (Rattus norvegicus [16]) was 425%, the Activity (Rattus norvegicus [17]) was 7% and the Activity (Rattus norvegicus [18]) was 1%.

O=c1[nH]c2cccc(N3CCN(Cc4cccc(-c5ccccc5)c4)CC3)c2o1 [BIFEPRUNOX] gave an Activity (Rattus norvegicus [6]) of 152%, an Activity (Rattus norvegicus [7]) of 7% and an Activity (Rattus norvegicus [8]) of 5%.

Compound CCCN1CCC[C@@H](c2cccc(S(C)(=O)=O)c2)C1 has a Ki (D(2) dopamine receptor [1]) of 3880 nM, a Ki (D(2) dopamine receptor [2]) of 755 nM and an Activity (Rattus norvegicus [12]) of 260%. For the same compound, the Activity (Rattus norvegicus [13]) was 215% and the Activity (Rattus norvegicus [14]) was 37%.

Work on CN1CCc2cccc3c2[C@H]1Cc1ccc(O)c(O)c1-3 [APOMORPHINE] yielded an Activity (Rattus norvegicus [19]) of 77% and an Activity (Rattus norvegicus [20]) of 7118%.

CCCN1CCC(c2cccc(O)c2)CC1 showed a Ki (D(2) dopamine receptor [1]) of 2570 nM and a Ki (D(2) dopamine receptor [2]) of 349 nM.

CCCN1CCC[C@@H](c2cccc(O)c2)C1 [PRECLAMOL] was tested, and the Activity (Rattus norvegicus [21]) was 175% and the Activity (Rattus norvegicus [22]) was 37%.

For CCCN1CCC(c2cccc(S(C)(=O)=O)c2)CC1 [PRIDOPIDINE], the Ki (D(2) dopamine receptor [1]) was 17500 nM, the Ki (D(2) dopamine receptor [2]) was 7520 nM and the Activity (Rattus norvegicus [12]) was 265%. It also gave an Activity (Rattus norvegicus [13]) of 262%.

In the case of CS(=O)(=O)c1cccc(N2CCN(Cc3ccccc3)CC2)c1, the Ki (D(2) dopamine receptor [1]) is reported as 1920 nM, the Ki (D(2) dopamine receptor [2]) is reported as 431 nM and the Activity (Rattus norvegicus [12]) is reported as 248%. For the same compound, the Activity (Rattus norvegicus [13]) was 17% and the Activity (Rattus norvegicus [14]) was 15%.

CCCN1CCN(c2cccc(S(C)(=O)=O)c2)CC1 gave a Ki (D(2) dopamine receptor [1]) of 1210 nM, a Ki (D(2) dopamine receptor [2]) of 664 nM and an Activity (Rattus norvegicus [3]) of 310%. The Activity (Rattus norvegicus [4]) was 27% and the Activity (Rattus norvegicus [5]) was 6%.
